Source: PubChem
HTRA1 inhibitor = HTRA1 serine protease inhibitors, primary screen, biochemical, fluorescence polarization, HTS. Q92743. recombinant HTRA1, FP-rhodamine activity-based probe. inhibition, % at 5.96 µM. hit rate 0.5% among 340,000; in the data active = inhibition above about 36%;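 note: 0% = enzyme with DMSO and 100% = wells lacking enzyme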
mABHD4 FP = ABHD4 inhibitors, primary screen, biochemical, fluorescence polarization, mouse. (Lyso)-N-acylphosphatidylethanolamine lipase (Mus musculus), Q8VD66. purified mABHD4, FP-Rh probe fluorescence polarization. inhibition, % at 8.92 µM. hit rate 0.54% among 370,000. AID 720543, 2013;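 active = inhibition exceeding the mean over every tested compound plus 3 SD, cut at about 30% in these data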;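 note: 0% = plate median of compound wells and 100% = S159A mutant with DMSO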
Target sequence (Q8VD66 whole entry, looked up): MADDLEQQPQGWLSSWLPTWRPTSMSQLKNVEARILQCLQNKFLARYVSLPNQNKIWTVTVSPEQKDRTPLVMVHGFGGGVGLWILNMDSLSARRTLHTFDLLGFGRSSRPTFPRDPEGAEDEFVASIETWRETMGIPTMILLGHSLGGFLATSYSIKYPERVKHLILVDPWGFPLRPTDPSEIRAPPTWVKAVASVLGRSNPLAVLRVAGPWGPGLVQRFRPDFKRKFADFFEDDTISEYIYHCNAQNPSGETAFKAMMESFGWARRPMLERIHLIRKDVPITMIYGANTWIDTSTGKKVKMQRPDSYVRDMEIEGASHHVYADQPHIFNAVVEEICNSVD
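Assay system: Wild-type mouse ABHD4 protein | Medium: HEPES pH 7.0 buffer, 150 mM NaCl, 0.01% Pluronic F-127 | Incubation: Enzyme–compound pre-incubation 45 min, then probe 60 min, both 25 °C | Technique: Fluorescence polarization with parallel and perpendicular emission, 525/598 nm | Evaluation: % inhibition of FP-Rh probe binding versus controls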
TCR-CD3 inh = inhibitors of human TCR-CD3 interaction, primary screen, biochemical, fluorescence, TAMRA-labeled TCR probe. hit rate 0.37% among 360,000. AID 651800, 2012. T-cell receptor (TCR). inhibition, % at 9.4 µM; in the data active = inhibition above about 19%;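 note: recombinant mutant TCR 2C K166C tagged with TAMRA read by polarization; 0% = receptor in buffer alone and 100% = receptor with positive control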
DAGLB inh = DAGLB lipase inhibitors, primary screen, biochemical, fluorescence, HTS; Diacylglycerol lipase-beta (Homo sapiens), Q8NCG7; HEK293T DAGLB membrane lysate, EnzChek fluorogenic substrate; inhibition, % at 5.17 µM; hit rate 0.059% among 340,000; AID 504411, 2011; in the data active = inhibition above about 34%;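 note: 0% = enzyme with vehicle and 100% = wells lacking enzyme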
SIAE inh = human SIAE inhibitors, primary screen, biochemical, fluorescence polarization, FP-Rh probe, 1536-well HTS. SIAE FP-Rh probe binding. inhibition, % at 9.66 µM. hit rate 0.69% among 370,000;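 active = inhibition above a cutoff: mean of compounds within the control limits plus 3 SD of those, cut at about 17% in these data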;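 note: 0% = plate median of compound wells and 100% = probe without SIAE protein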
SIAE inh conf = human SIAE inhibitors, retest, confirmation, biochemical, fluorescence polarization, FP-Rh probe, triplicate; shares compounds with SIAE inh; SIAE FP-Rh activity-based probe; inhibition, % at 9.66 µM; hit rate 13% among 2,300; AID 1117263, 2014;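 active = mean inhibition of the replicates above the hit cutoff set in the primary screen, cut at about 17% in these data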;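 note: 0% = SIAE with DMSO and probe and 100% = probe without SIAE; inhibitors lower polarization as more probe stays unbound to SIAE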
* marks the source's active call; other numbers are inactive results; / = no result shown. This is a sample that favours compounds with a hit; in the whole collection about 1.5% have one here.

SMILES	HTRA1 inhibitor	mABHD4 FP	TCR-CD3 inh	DAGLB inh	SIAE inh	SIAE inh conf
COC(=O)[C@]12C[C@H](CC(=O)N3CCN(C(=O)c4ccco4)CC3)C(=O)N(Cc3ccccc3)C1=C[C@H](C(C)(C)C)O[C@@H]2C	/	1	3	/	-3	/
COC(=O)C1=C(C(=O)OC)C2(OC1c1ccccc1C)C(=O)c1ccccc1C2=O (configuration not stated)	-5	-3	2	1	19*	-7
CSc1nnc(NC(=O)c2ccc3c(c2)OCO3)s1	-3	5	14	2	1	/
Cn1c(SCc2ccccc2)nnc1-c1cnccn1	4	11	-1	-3	20*	6
O=C(c1ccccc1F)N1CCN(c2ccccc2)CC1	-2	-7	2	-2	17*	0
COC(=O)C1=C(C)N(C)C(=NCc2ccccc2C(F)(F)F)NC1c1ccc(Cl)cc1 (configuration not stated)	/	-7	-3	/	-5	/
CCOC(=O)Cn1cc(CN2C(C(=O)OC)CN(Cc3ccc(C)cc3)CCS2(=O)=O)nn1 (configuration not stated)	/	-4	/	/	1	/
O=C(Cc1ccc(Nc2nc3ccc(Br)cc3[nH]2)cc1)NCCc1cccs1	9	16	-1	0	20*	7
Clc1ccc(-c2csc(N3CCCCCC3)n2)cc1	0	-14	-5	-9	76*	5
S=c1[nH]nc(COc2ccccc2)n1Cc1ccccc1	3	-2	-6	6	6	/
O=S(=O)(NCC(c1ccccc1)N1CCC(O)CC1)c1ccc(Cl)cc1 (configuration not stated)	1	0	-1	0	-2	/
Cc1ccc(S(=O)(=O)Nc2cccc(C(=O)N3CCN(c4ccccc4O)CC3)c2)cc1F	-15	4	-4	4	21*	-4
CC(=O)OC(C(=O)NC1CCCCC1)c1ccccc1F (configuration not stated)	-3	0	6	0	18*	-4
COc1cc2ncnc(NCCCN3CCOCC3)c2cc1OC	-1	-1	-3	-1	38*	1
CC(=O)Nc1ccc(N=Cc2c(O)c(C(=O)Nc3ccccc3)cc3ccccc23)cc1	/	-6	2	/	7	/
O=C(c1ccc(Cl)cc1)N1CCC2CC1c1cc(-c3ccccc3)ccc12 (configuration not stated)	-21	-10	3	-5	21*	-6
COc1ccc(Br)cc1/C=N/Nc1cccc(C(=O)O)c1	-2	20	5	5	0	/
CC(=Nc1ccccc1O)c1sc2ccccc2c1O	27	16	-3	6	5	/
COc1ccccc1CNC(=O)C[C@H]1CC[C@H]2[C@@H](COc3ccc(NC(=O)Nc4ccccc4)cc3C(=O)N2C)O1	/	11	/	/	5	/
O=C(CCC(=O)OCC(F)(F)C(F)F)Nc1ccc(Cl)cc1	2	-3	3	-1	18*	3
CC1=CCC(C(=O)O)C(C(=O)NC2CCCCC2)C1 (configuration not stated)	8	4	3	0	22*	2
COc1ccc(NC(=O)N(C)C[C@H]2Oc3ccc(NS(=O)(=O)c4ccc(F)cc4)cc3C(=O)N([C@H](C)CO)C[C@@H]2C)cc1	-5	10	5	-1	18*	3
Cc1ccc(-c2cc(-c3ccco3)c3c(N)c(C(=O)NN)oc3n2)cc1	25	15	16	-5	28*	45*
COc1cccc(N2CCN(CC(=O)NCc3ccco3)CC2)c1	/	1	/	/	3	/
C[C@@H]1NS(=O)(=O)c2c(F)cccc2O[C@@H]1c1ccccc1	/	-2	5	/	-5	/
SMILES	HTRA1 inhibitor	mABHD4 FP	TCR-CD3 inh	DAGLB inh	SIAE inh	SIAE inh conf
O=C1c2ccccc2C(c2nnnn2-c2ccc3c(c2)OCCO3)N1Cc1cccnc1 (configuration not stated)	/	3	2	/	25*	0
CCN1CCc2c(sc(NC(=S)NC(=O)c3ccc(Cl)cc3)c2C(N)=O)C1	0	8	-3	-9	18*	1
CC(=O)c1c(C)[nH]c(C(=O)Nc2ccc(N3CCCCCC3)cc2)c1C	15	29	2	7	26*	10
C#CCNC(=O)C[C@H]1C[C@@]2(C(=O)OCC)CCCC3=C2N(CCC3)C1=O	/	1	/	/	4	/
CC(=O)N1CCN(c2cc(C)nc3nc(C)nn23)CC1	/	4	/	/	6	/
O=C(Nc1cc(S(=O)(=O)N2CCOCC2)ccc1N1CCCCC1)c1cc(-c2ccccn2)nc2ccccc12	-2	-1	-3	-2	18*	9
CC(C)c1[nH]nc2c1C(c1ccccc1)N(Cc1ccccc1)C2=O (configuration not stated)	/	3	0	/	2	/
O=Nc1c(O)[nH]c2ccc(Cl)c(Cl)c12	24	8	4	-11	63*	42*
CN(C)S(=O)(=O)c1cccc(-c2csc(N/N=C/c3ccco3)n2)c1	-4	14	6	5	3	/
O=C(NNc1c2ccccc2nc2ccccc12)c1cccc(O)c1	18	20	0	29	18*	6
CC(C(Sc1ccccc1N)c1ccccc1)[N+](=O)[O-] (configuration not stated)	-1	11	-4	-1	17*	10
CCN(CC(=O)c1c(N)n(C)c(=O)n(C)c1=O)c1cccc2ccccc12	10	13	-5	0	20*	7
O=C(Nc1ccccc1-c1ccccc1)c1ccccc1	4	0	3	-2	-2	/
CC(C)CCOc1ccc(C(CC(N)=O)C(=O)O)cc1 (configuration not stated)	2	3	6	-1	-7	/
O=S(=O)(NCC(Nc1ccc(Cl)cc1)c1ccccc1)c1ccc(Cl)cc1 (configuration not stated)	-40	-32	-3	-4	19*	12
O=C(N/N=C/c1ccccn1)c1ccccc1	1	-4	-6	2	-3	/
Cc1[nH]c(C)c(S(=O)(=O)NCc2ccco2)c1C(=O)N1CCCCC1	8	2	0	0	19*	11
CC(=O)c1ccc(NC(=O)Nc2ccc3c(c2)N(C)C(=O)CS3)cc1	-4	-8	-1	2	-1	/
Cc1c(NC(=S)NC(=O)C(c2ccccc2)c2ccccc2)cccc1C(=O)O	-1	4	2	2	17*	-4
Cn1c(N)c(C(=O)CCc2ccccc2)c(=O)n(C)c1=O	/	2	5	/	0	/
O=C(O)c1cccc(-n2sc3ccccc3c2=O)c1	-1	-9	-1	1	18*	0
O=c1[nH]c2ccccc2c(=O)c2ccccc12	-1	4	2	-3	-3	/
